Experimental data from ChEMBL document CHEMBL1132192, “Design, synthesis, and evaluation of conformationally constrained tongs, new inhibitors of HIV-1 protease dimerization” (J Med Chem, 1999).
Numbered stars: 1 amine (or outer) side, 2 acyl side, 3 side chain; on linkers, the order of the positions; unused ones are H or OH. Bridge positions count the residues as written; N and C are the ends. Square brackets hold non-standard residues; d marks the D form. Peptide text beside a SMILES is read from it. I, II: the chains in the order shown. * marks the point of attachment. ξ: configuration not given here. Naphthalene(2,7-(OC3H6CO)2) = O=C(CCCOc1ccc2ccc(OCCCC(=O)[*:2])cc2c1)[*:1]; X1 = COC(=O)CCCOc1ccc2ccc(OCCCC(=O)*)cc2c1; Thr(3ξ) = CC(O)[C@H](N)C(=O)O

molecular target: Human immunodeficiency virus type 1 protease (Human immunodeficiency virus 1) (UniProt Q72874); assay: The compound was tested for HIV-1 protease inhibitory activity against plasmid pET9c-PR expressing HIV-1 protease at 6.7 uM
How it was run: (§1)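 Recombinant HIV-1 protease (expressed from pET9c-PR), 7.5 nM final, prediluted in buffer with 1 mg/mL BSA. Inhibitor was mixed with fluorogenic substrate (5.2 μM final) and the reaction started with enzyme. Fluorescence rise at 490 nm (excitation 340 nm) was followed for 5 min at 30 °C.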

inhibition [%] | SMILES
30 | COC(=O)[C@@H](NC(=O)[C@H](CC(C)C)NC(=O)[C@@H](NC(=O)CCCOc1cccc(OCCCC(=O)N[C@H](C(=O)N[C@@H](CC(C)C)C(=O)N[C@H](C(=O)OC)C(C)C)C(C)O)n1)C(C)O)C(C)C (stereo not given in full)

molecular target: Human immunodeficiency virus type 1 protease (Human immunodeficiency virus 1) (UniProt Q72874); assay: The compound was tested for HIV-1 protease inhibitory activity against plasmid pET9c-PR expressing HIV-1 protease at 4.5 uM; how it was run: as §1

inhibition [%] | SMILES
30 | COC(=O)CCCOc1ccc2ccc(OCCCC(=O)N[C@H](C(=O)N[C@@H](CC(C)C)C(=O)N[C@H](C(=O)OC)C(C)C)C(C)O)cc2c1 (stereo not given in full)

molecular target: T1, Human immunodeficiency virus type 1 protease (Human immunodeficiency virus 1, UniProt Q72874); assay: Inhibition of plasmid pET9c-PR expressing HIV-1 protease (No inhibition)

SMILES | IC50
CC(C)C[C@H](NC(=O)[C@@H](NC(=O)CCCOc1cccc(OCCCC(=O)N[C@H](C(=O)N[C@@H](CC(C)C)C(=O)N[C@H](C(=O)O)C(C)C)C(C)O)c1)C(C)O)C(=O)N[C@H](C(=O)O)C(C)C (stereo not given in full) | Not Active
COC(=O)[C@@H](NC(=O)[C@H](CC(C)C)NC(=O)[C@@H](NC(=O)CCCOc1cccc(OCCCC(=O)N[C@H](C(=O)N[C@@H](CC(C)C)C(=O)N[C@H](C(=O)OC)C(C)C)C(C)C)c1)C(C)C)C(C)C | Not Active
COC(=O)[C@@H](NC(=O)[C@@H](NC(=O)CCCOc1cccc(OCCCC(=O)N[C@H](C(=O)N[C@H](C(=O)OC)C(C)C)C(C)O)n1)C(C)O)C(C)C (stereo not given in full) | Not Active
CC(C)C[C@H](NC(=O)[C@@H](NC(=O)CCCOc1ccc2ccc(OCCCC(=O)N[C@H](C(=O)N[C@@H](CC(C)C)C(=O)N[C@H](C(=O)OCc3ccccc3)C(C)C)C(C)O)cc2c1)C(C)O)C(=O)N[C@H](C(=O)OCc1ccccc1)C(C)C (stereo not given in full) | Not Active
COC(=O)CCCOc1ccc2ccc(OCCCC(=O)N[C@H](C(=O)N[C@@H](CC(C)C)C(=O)N[C@H](C(=O)OC)C(C)C)C(C)C)cc2c1 | Not Active
CC[C@H](C)[C@H](NC(=O)[C@H](CCC(N)=O)NC(=O)CCCOc1ccc2ccc(OCCCC(=O)N[C@@H](CCC(N)=O)C(=O)N[C@H](C(=O)N[C@H](C(=O)N[C@@H](CC(C)C)C(=O)OC)C(C)O)[C@@H](C)CC)cc2c1)C(=O)N[C@H](C(=O)N[C@@H](CC(C)C)C(=O)OC)C(C)O (stereo partly drawn) (I: QI[Thr(3ξ)]L-OMe / II: QI[Thr(3ξ)]L-OMe; linker I:N-II:N via Naphthalene(2,7-(OC3H6CO)2)) | Not Active
CC[C@H](C)[C@H](NC(=O)[C@H](CCC(N)=O)NC(=O)CCCOc1cccc(OCCCC(=O)N[C@@H](CCC(N)=O)C(=O)N[C@H](C(=O)N[C@H](C(=O)N[C@@H](CC(C)C)C(=O)OC)C(C)O)[C@@H](C)CC)n1)C(=O)N[C@H](C(=O)N[C@@H](CC(C)C)C(=O)OC)C(C)O (stereo not given in full) | Not Active
COC(=O)[C@H](Cc1ccc(O)cc1)NC(=O)[C@H](CC(C)C)NC(=O)[C@@H](NC(=O)CCCOc1ccc2ccc(OCCCC(=O)N[C@H](C(=O)N[C@@H](CC(C)C)C(=O)N[C@@H](Cc3ccc(O)cc3)C(=O)OC)C(C)O)cc2c1)C(C)O (stereo not given in full) | Not Active
COC(=O)CCCOc1ccc2ccc(OCCCC(=O)N[C@H](C(=O)N[C@@H](CC(C)C)C(=O)N[C@@H](Cc3ccc(O)cc3)C(=O)OC)C(C)O)cc2c1 (stereo not given in full) | Not Active
COC(=O)[C@@H](NC(=O)[C@H](CC(C)C)NC(=O)[C@@H](NC(=O)CCCOc1ccc2ccc(OCCCC(=O)N[C@H](C(=O)N[C@@H](CC(C)C)C(=O)N[C@H](C(=O)OC)C(C)C)C(C)O)cc2c1)C(C)O)C(C)C (stereo not given in full) | Not Active
COC(=O)[C@@H](NC(=O)[C@@H](NC(=O)[C@H](CC(C)C)NC(=O)[C@@H](NC(=O)CCCOc1ccc2ccc(OCCCC(=O)N[C@H](C(=O)N[C@@H](CC(C)C)C(=O)N[C@H](C(=O)N[C@H](C(=O)OC)C(C)C)C(C)C)[C@@H](C)O)cc2c1)[C@@H](C)O)C(C)C)C(C)C (I: TLVV-OMe / II: TLVV-OMe; linker I:N-II:N via Naphthalene(2,7-(OC3H6CO)2)) | Not Active
CC[C@H](C)[C@H](NC(=O)[C@H](CCC(N)=O)NC(=O)CCCOc1ccc2ccc(OCCCC(=O)OC)cc2c1)C(=O)N[C@H](C(=O)N[C@@H](CC(C)C)C(=O)OC)C(C)O (stereo partly drawn) (X1-QI[Thr(3ξ)]L-OMe) | Not Active
CC[C@@H](C)[C@H](NC(=O)[C@H](CCC(N)=O)NC(=O)CCCOc1cccc(OCCCC(=O)N[C@@H](CCC(N)=O)C(=O)N[C@H](C(=O)OC)[C@H](C)CC)c1)C(=O)OC | Not Active
CC[C@@H](C)[C@H](NC(=O)[C@H](CCC(N)=O)NC(=O)CCCOc1ccc2ccc(OCCCC(=O)N[C@@H](CCC(N)=O)C(=O)N[C@H](C(=O)OC)[C@H](C)CC)cc2c1)C(=O)OC | Not Active

molecular target: Human immunodeficiency virus type 1 protease (Human immunodeficiency virus 1) (UniProt Q72874); assay: The compound was tested for HIV-1 protease inhibitory activity against plasmid pET9c-PR expressing HIV-1 protease. activity is expressed as Kid value.
How it was run: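 Dissociative (antidimer) inhibition was analysed by the Zhang kinetic method. Fluorogenic substrate was held at 5.2 μM ([S]0 ≪ Km, Km = 103 μM), with at least five HIV-1 protease (pET9c-PR) levels (2.37–11.8 nM) at several inhibitor concentrations. Runs were at pH 4.7 acetate buffer, 30 °C, fluorescence 340/490 nm. Kid was taken from regression fits of [E]0/√vi versus √vi.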

SMILES | Kid [µM]
COC(=O)[C@@H](NC(=O)[C@H](CC(C)C)NC(=O)[C@@H](NC(=O)CCCOc1ccc2ccc(OCCCC(=O)N[C@H](C(=O)N[C@@H](CC(C)C)C(=O)N[C@H](C(=O)OC)C(C)C)C(C)C)cc2c1)C(C)C)C(C)C | 0.56
COC(=O)[C@H](CC(C)C)NC(=O)[C@H](CC(C)C)NC(=O)CNC(=O)CCCOc1cccc(OCCCC(=O)NCC(=O)N[C@@H](CC(C)C)C(=O)N[C@@H](CC(C)C)C(=O)OC)n1 | 4.5
COC(=O)[C@H](Cc1ccccc1)NC(=O)[C@H](CC(N)=O)NC(=O)[C@H](CC(C)C)NC(=O)[C@@H](NC(=O)CCCOc1ccc2ccc(OCCCC(=O)N[C@H](C(=O)N[C@@H](CC(C)C)C(=O)N[C@@H](CC(N)=O)C(=O)N[C@@H](Cc3ccccc3)C(=O)OC)C(C)O)cc2c1)C(C)O (stereo not given in full) (I: [Thr(3ξ)]LNF-OMe / II: [Thr(3ξ)]LNF-OMe; linker I:N-II:N via Naphthalene(2,7-(OC3H6CO)2)) | 1
CC[C@@H](C)[C@H](NC(=O)[C@@H](NC(=O)CCCOc1cccc(OCCCC(=O)N[C@H](C(=O)N[C@H](C(=O)N[C@H](C(=O)OC)C(C)C)[C@H](C)CC)C(C)O)n1)C(C)O)C(=O)N[C@H](C(=O)OC)C(C)C (stereo not given in full) | 1.4

molecular target: T1, Human immunodeficiency virus type 1 protease; assay: The compound was tested for HIV-1 protease inhibitory activity against plasmid pET9c-PR expressing HIV-1 protease.

SMILES | IC50 [µM]
COC(=O)[C@@H](NC(=O)[C@H](CC(C)C)NC(=O)[C@@H](NC(=O)CCCOc1ccc2ccc(OCCCC(=O)N[C@H](C(=O)N[C@@H](CC(C)C)C(=O)N[C@H](C(=O)OC)C(C)C)C(C)C)cc2c1)C(C)C)C(C)C | 2
COC(=O)[C@H](CC(C)C)NC(=O)[C@H](CC(C)C)NC(=O)CNC(=O)CCCOc1cccc(OCCCC(=O)NCC(=O)N[C@@H](CC(C)C)C(=O)N[C@@H](CC(C)C)C(=O)OC)n1 | 16
CC(C)C[C@H](NC(=O)[C@@H](NC(=O)CCCOc1ccc2ccc(OCCCC(=O)N[C@H](C(=O)N[C@@H](CC(C)C)C(=O)N[C@H](C(=O)O)C(C)C)C(C)O)cc2c1)C(C)O)C(=O)N[C@H](C(=O)O)C(C)C (stereo not given in full) | 10
COC(=O)[C@H](Cc1ccccc1)NC(=O)[C@H](CC(N)=O)NC(=O)[C@H](CC(C)C)NC(=O)[C@@H](NC(=O)CCCOc1ccc2ccc(OCCCC(=O)N[C@H](C(=O)N[C@@H](CC(C)C)C(=O)N[C@@H](CC(N)=O)C(=O)N[C@@H](Cc3ccccc3)C(=O)OC)C(C)O)cc2c1)C(C)O (stereo not given in full) (I: [Thr(3ξ)]LNF-OMe / II: [Thr(3ξ)]LNF-OMe; linker I:N-II:N via Naphthalene(2,7-(OC3H6CO)2)) | 4.4
CC[C@@H](C)[C@H](NC(=O)[C@@H](NC(=O)CCCOc1cccc(OCCCC(=O)N[C@H](C(=O)N[C@H](C(=O)N[C@H](C(=O)OC)C(C)C)[C@H](C)CC)C(C)O)n1)C(C)O)C(=O)N[C@H](C(=O)OC)C(C)C (stereo not given in full) | 4.2
COC(=O)[C@@H](NC(=O)[C@H](CC(C)C)NC(=O)[C@@H](NC(=O)CCCOc1cccc(OCCCC(=O)N[C@H](C(=O)N[C@@H](CC(C)C)C(=O)N[C@H](C(=O)OC)C(C)C)C(C)C)n1)C(C)C)C(C)C | 3
COC(=O)CCCOc1ccc2ccc(OCCCC(=O)N[C@H](C(=O)N[C@@H](CC(C)C)C(=O)N[C@H](C(=O)N[C@H](C(=O)OC)C(C)C)C(C)C)C(C)O)cc2c1 (stereo not given in full) (X1-[Thr(3ξ)]LVV-OMe) | 10
COC(=O)[C@H](Cc1ccccc1)NC(=O)[C@H](CC(N)=O)NC(=O)[C@H](CC(C)C)NC(=O)[C@@H](NC(=O)CCCOc1cccc(OCCCC(=O)N[C@H](C(=O)N[C@@H](CC(C)C)C(=O)N[C@@H](CC(N)=O)C(=O)N[C@@H](Cc2ccccc2)C(=O)OC)C(C)O)n1)C(C)O (stereo not given in full) | 10
CC(C)C[C@H](NC(=O)[C@@H](NC(=O)CCCOc1cccc(OCCCC(=O)N[C@H](C(=O)N[C@@H](CC(C)C)C(=O)N[C@H](C(=O)O)C(C)C)C(C)O)n1)C(C)O)C(=O)N[C@H](C(=O)O)C(C)C (stereo not given in full) | 34

molecular target: Human immunodeficiency virus type 1 protease (Human immunodeficiency virus 1) (UniProt Q72874); assay: The compound was tested for HIV-1 protease inhibitory activity against plasmid pET9c-PR expressing HIV-1 protease at 7 uM; how it was run: as §1

SMILES | inhibition [%]
COC(=O)CCCOc1ccc2ccc(OCCCC(=O)N[C@H](C(=O)N[C@@H](CC(C)C)C(=O)N[C@@H](CC(N)=O)C(=O)N[C@@H](Cc3ccccc3)C(=O)OC)C(C)O)cc2c1 (stereo not given in full) (X1-[Thr(3ξ)]LNF-OMe) | 30
